Data: ChEMBL document CHEMBL1125285, “Gastrin releasing peptide antagonists with improved potency and stability” (J Med Chem, 1991)
pEC50, pIC50: −log10 of the molar value. Non-standard residues stand in square brackets, D forms with d. Residues, ends and D or L forms follow the SMILES beside them. *: point of attachment. NHCH(iBu)2 = CC(C)CC(CC(C)C)N*; X1 = CC(C)CCOC[C@H](CC(C)C)N*; X11 = CCCCC[C@@H](CC(C)C)N*; Leu(ol) = CC(C)C[C@H](N)CO; X10 = CCCOC[C@H](CC(C)C)N*; X4 = CCCCCC[C@H](CC(C)C)N*; X12 = CCCC[C@H](CC(C)C)N*; X8 = CCCC[C@@H](CC(C)C)N*; X5 = CCOC[C@H](CC(C)C)N*; X9 = CCC[C@@H](CC(C)C)N*; X3 = COC[C@H](CC(C)C)N*; X6 = CCC[C@H](CC(C)C)N*; X2 = CCCCC(CCCC)N*

How the values were obtained:
[1] = biological target: Gastrin-releasing peptide receptor (Mus musculus, UniProt P21729); assay: Inhibition against Swiss 3T3 murine fibroblast cells.; type: functional, cell-based
Chain of Gastrin-releasing peptide receptor (P21729 whole entry): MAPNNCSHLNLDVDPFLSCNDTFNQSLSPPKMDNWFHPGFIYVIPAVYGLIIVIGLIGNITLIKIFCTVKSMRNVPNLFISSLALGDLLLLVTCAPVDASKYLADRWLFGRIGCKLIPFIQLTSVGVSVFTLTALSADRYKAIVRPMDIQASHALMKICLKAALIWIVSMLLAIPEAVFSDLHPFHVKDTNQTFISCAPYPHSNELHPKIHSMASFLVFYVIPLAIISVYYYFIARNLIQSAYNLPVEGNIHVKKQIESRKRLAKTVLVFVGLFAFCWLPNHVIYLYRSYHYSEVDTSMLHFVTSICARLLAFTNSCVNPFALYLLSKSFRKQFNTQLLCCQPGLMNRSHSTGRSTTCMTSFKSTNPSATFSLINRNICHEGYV
In short: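 Competitive binding on confluent Swiss 3T3 monolayers grown in DMEM with 10% FBS and 2 mM glutamine. [3H-Phe15]GRP-15-27 amide used at 2 nM final, at 15 °C for 1–2 h. Nonspecific binding defined with excess unlabeled GRP. Run in triplicate in at least two trials; mean IC50 reported.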

[2] = Compound was evaluated for mitogenic stimulation against Swiss 3T3 murine fibroblast cells.; type: functional, cell-based, Mus musculus
In short: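 Confluent Swiss 3T3 monolayers held in serum-free DMEM for 48 h, then peptide and 23 nM [3H]thymidine added. After 48 h more, cells detached with trypsin/5 mM EDTA and filter-harvested to measure [3H]thymidine uptake. EC50 is the mean of at least two independent experiments.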

pIC50 [1]	SMILES	pEC50 [2]
8.92	CC(=O)N[C@@H](Cc1c[nH]cn1)C(=O)N[C@@H](Cc1c[nH]c2ccccc12)C(=O)N[C@@H](C)C(=O)N[C@H](C(=O)NCC(=O)N[C@@H](Cc1c[nH]cn1)C(=O)NC(CC(C)C)CC(C)C)C(C)C (Ac-HWAVGH-{NHCH(iBu)2})	–
8.74	CSCC[C@H](NC(=O)[C@H](CC(C)C)NC(=O)[C@H](Cc1c[nH]cn1)NC(=O)CNC(=O)[C@@H](NC(=O)[C@H](C)NC(=O)[C@H](Cc1c[nH]c2ccccc12)NC(=O)[C@H](Cc1c[nH]cn1)NC(C)=O)C(C)C)C(N)=O	9.70
7.09	CC(=O)N[C@@H](Cc1c[nH]cn1)C(=O)N[C@@H](Cc1c[nH]c2ccccc12)C(=O)N[C@@H](C)C(=O)N[C@H](C(=O)NCC(=O)N[C@@H](Cc1c[nH]cn1)C(=O)N[C@H](CO)CC(C)C)C(C)C (Ac-HWAVGH[Leu(ol)])	–
8.08	COC[C@H](CC(C)C)NC(=O)[C@H](Cc1c[nH]cn1)NC(=O)CNC(=O)[C@@H](NC(=O)[C@H](C)NC(=O)[C@H](Cc1c[nH]c2ccccc12)NC(=O)[C@H](Cc1c[nH]cn1)NC(C)=O)C(C)C (Ac-HWAVGH-X3)	–
6.74	CSCC[C@H](NC(=O)[C@H](CC(C)C)NC(=O)[C@H](Cc1c[nH]cn1)NC(=O)[C@H](C)NC(=O)[C@@H](NC(=O)[C@H](C)NC(=O)[C@H](Cc1c[nH]c2ccccc12)NC(=O)[C@H](Cc1c[nH]cn1)NC(C)=O)C(C)C)C(N)=O	7.70
8.85	CCCC[C@H](CC(C)C)NC(=O)[C@H](Cc1cnc[nH]1)NC(=O)CNC(=O)[C@@H](NC(=O)[C@H](C)NC(=O)[C@H](Cc1c[nH]c2ccccc12)NC(=O)[C@H](Cc1cnc[nH]1)NC(C)=O)C(C)C (Ac-HWAVGH-X12)	–
8.48	CCCCC(CCCC)NC(=O)[C@H](Cc1cnc[nH]1)NC(=O)CNC(=O)[C@@H](NC(=O)[C@H](C)NC(=O)[C@H](Cc1c[nH]c2ccccc12)NC(=O)[C@H](Cc1cnc[nH]1)NC(C)=O)C(C)C (Ac-HWAVGH-X2)	–
8.31	CCC[C@@H](CC(C)C)NC(=O)[C@H](Cc1c[nH]cn1)NC(=O)CNC(=O)[C@@H](NC(=O)[C@H](C)NC(=O)[C@H](Cc1c[nH]c2ccccc12)NC(=O)[C@H](Cc1c[nH]cn1)NC(C)=O)C(C)C (Ac-HWAVGH-X9)	–
7.96	CCCCC[C@@H](CC(C)C)NC(=O)[C@H](Cc1c[nH]cn1)NC(=O)CNC(=O)[C@@H](NC(=O)[C@H](C)NC(=O)[C@H](Cc1c[nH]c2ccccc12)NC(=O)[C@H](Cc1c[nH]cn1)NC(C)=O)C(C)C (Ac-HWAVGH-X11)	–
7.96	CC(=O)N[C@@H](Cc1c[nH]cn1)C(=O)N[C@@H](Cc1c[nH]c2ccccc12)C(=O)N[C@@H](C)C(=O)N[C@H](C(=O)NCC(=O)N[C@@H](Cc1c[nH]cn1)C(=O)N[C@H](COCCC(C)C)CC(C)C)C(C)C (Ac-HWAVGH-X1)	–
8.62	CCCC[C@@H](CC(C)C)NC(=O)[C@H](Cc1c[nH]cn1)NC(=O)CNC(=O)[C@@H](NC(=O)[C@H](C)NC(=O)[C@H](Cc1c[nH]c2ccccc12)NC(=O)[C@H](Cc1c[nH]cn1)NC(C)=O)C(C)C (Ac-HWAVGH-X8)	–
8.21	CCOC[C@H](CC(C)C)NC(=O)[C@H](Cc1c[nH]cn1)NC(=O)CNC(=O)[C@@H](NC(=O)[C@H](C)NC(=O)[C@H](Cc1c[nH]c2ccccc12)NC(=O)[C@H](Cc1c[nH]cn1)NC(C)=O)C(C)C (Ac-HWAVGH-X5)	–
8.49	CCCOC[C@H](CC(C)C)NC(=O)[C@H](Cc1c[nH]cn1)NC(=O)CNC(=O)[C@@H](NC(=O)[C@H](C)NC(=O)[C@H](Cc1c[nH]c2ccccc12)NC(=O)[C@H](Cc1c[nH]cn1)NC(C)=O)C(C)C (Ac-HWAVGH-X10)	–
6.39	CCOC[C@H](CC(C)C)NC(=O)[C@H](Cc1c[nH]cn1)NC(=O)[C@H](C)NC(=O)[C@@H](NC(=O)[C@H](C)NC(=O)[C@H](Cc1c[nH]c2ccccc12)NC(=O)[C@H](Cc1c[nH]cn1)NC(C)=O)C(C)C	–
8.55	CCCCCC[C@H](CC(C)C)NC(=O)[C@H](Cc1c[nH]cn1)NC(=O)CNC(=O)[C@@H](NC(=O)[C@H](C)NC(=O)[C@H](Cc1c[nH]c2ccccc12)NC(=O)[C@H](Cc1c[nH]cn1)NC(C)=O)C(C)C (Ac-HWAVGH-X4)	–
8.49	CSCC[C@H](NC(=O)[C@H](CC(C)C)NC(=O)[C@H](Cc1c[nH]cn1)NC(=O)[C@@H](C)NC(=O)[C@@H](NC(=O)[C@H](C)NC(=O)[C@H](Cc1c[nH]c2ccccc12)NC(=O)[C@H](Cc1c[nH]cn1)NC(C)=O)C(C)C)C(N)=O	9.70
8.39	CSCC[C@H](NC(=O)[C@H](CC(C)C)NC(=O)[C@H](Cc1c[nH]cn1)NC(=O)CNC(=O)[C@@H](NC(=O)[C@H](C)NC(=O)[C@H](Cc1c[nH]c2ccccc12)NC(=O)[C@H](Cc1c[nH]cn1)NC(=O)C(C)(C)C)C(C)C)C(N)=O	9.70
8.30	CCOC[C@H](CC(C)C)NC(=O)[C@H](Cc1c[nH]cn1)NC(=O)[C@@H](C)NC(=O)[C@@H](NC(=O)[C@H](C)NC(=O)[C@H](Cc1c[nH]c2ccccc12)NC(=O)[C@H](Cc1c[nH]cn1)NC(C)=O)C(C)C	–
8.59	CCC[C@H](CC(C)C)NC(=O)[C@H](Cc1cnc[nH]1)NC(=O)CNC(=O)[C@@H](NC(=O)[C@H](C)NC(=O)[C@H](Cc1c[nH]c2ccccc12)NC(=O)[C@H](Cc1cnc[nH]1)NC(C)=O)C(C)C (Ac-HWAVGH-X6)	–
